In the library only some 2.1% were active in any assay of this set; here they are far more common.
MC4R ag barr = human MC4R agonism via beta-arrestin; U2OS MC4R beta-arrestin complementation, luminescence; percent of melanotan II response, DMSO zero; hit rate 0.98% among 360,000; P32245; activation, % at 8.9 µM;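 active means activation above a per-plate cutoff, the mean activation of sample wells on that plate plus 3 SD, cut at about 8% in these data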
Target sequence (P32245 whole entry, looked up): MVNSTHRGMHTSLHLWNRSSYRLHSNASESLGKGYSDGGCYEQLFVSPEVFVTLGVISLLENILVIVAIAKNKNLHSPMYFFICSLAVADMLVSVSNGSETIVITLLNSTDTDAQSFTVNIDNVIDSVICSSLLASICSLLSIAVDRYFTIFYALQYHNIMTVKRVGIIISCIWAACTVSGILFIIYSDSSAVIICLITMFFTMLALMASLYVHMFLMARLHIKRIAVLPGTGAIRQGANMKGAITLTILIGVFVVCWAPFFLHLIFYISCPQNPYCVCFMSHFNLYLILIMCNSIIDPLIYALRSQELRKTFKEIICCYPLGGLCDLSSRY
MIN6 prolif = induces beta-cell replication in MIN6 cells | hit rate 0.29% among 330,000 | MIN6 cells proliferation, ATPlite luminescence, 48 h; cells starved in 0.2% serum; 100% = growth in 10% serum | AID 2380 | proliferation, % at 10 µM;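 active means compounds whose signal lies at least 3.5 SD above the mean of all wells on their plate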;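 further: 0% = DMSO-treated cells in low-serum medium and 100% = 10% serum control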
TLR9-MyD88 block = TLR9-MyD88 interaction inhibition. Q9NR96+Q99836. CHO BLA complementation TLR9-MyD88, CCF4 FRET ratio. inhibition, % at 4.98 µM. hit rate 0.21% among 340,000;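 active means inhibition above the mean over all tested compounds plus 3 SD, cut at about 21% in these data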;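 further: 0% = DMSO only wells and 100% = clavulanate BLA inhibitor control wells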
NOD2 RIPK2 PPI = NOD2-RIPK2 protein interaction inhibition. hit rate 0.38% among 360,000. CHO BLA complementation NOD2-RIPK2, CCF4 ratio. inhibition, % at 4.98 µM. O43353; in the data active means inhibition above about 21%;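 further: 0% = vehicle only and 100% = reference blocker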
TLR4 MyD88 comp = inhibitors of human TLR4-MyD88 binding; O00206+Q99836; HeLa CL3-4 TLR4/MyD88 BLA complementation, FRET ratio; inhibition, % at 8.4 µM; hit rate 0.18% among 200,000; in the data active means inhibition above about 25%;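 further: 0% = vehicle and 100% = reference inhibitor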
MC4R antagonist = blocks human MC4R cAMP signaling; MC4R-expressing cells, MTII-stimulated cAMP, LANCE TR-FRET; P32245; inhibition, % at 6.5 µM; hit rate 0.48% among 360,000; AID 540295;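 active means inhibition above its plate's cutoff, the mean of tested wells on that plate plus 3 SD, cut at about 29% in these data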;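 further: 0% = Melanotan II alone and 100% = Melanotan II plus saturating MCL0020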
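Assay system: U2OS-MC4R stable cell line; Also added: Melanotan II; Technique: Eu-cAMP/anti-cAMP TR-FRET, emission 671 nm; Times: 30-min compound, 1-h challenge, 1-h detection, room temperature.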
cAMP nonselect = counter-screen for MC4R antagonists: nonselective cAMP signaling inhibitors. inhibition, % at 6.5 µM. AID 602193. shares compounds with MC4R antagonist. parental U2OS, forskolin cAMP, LANCE TR-FRET. hit rate 26% among 1,600;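 active means mean inhibition over triplicates above the low-control well mean plus 3 SD, set per campaign, cut at about 13% in these data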;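 further: signal is single emission at 671 nm which falls as cellular cAMP rises; 0% = forskolin-stimulated wells and 100% = buffer without forskolin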
MC4R antag conf = human MC4R cAMP antagonism confirmation. shares compounds with MC4R antagonist. MC4R-expressing cells, MTII-stimulated cAMP, TR-FRET. inhibition, % at 6.5 µM. hit rate 27% among 1,600. AID 602195; in the data active means inhibition above about 29%;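 further: 0% = agonist stimulated wells alone and 100% = agonist stimulated wells plus saturating reference antagonist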
An asterisk follows results filed as active; . = not tested or not shown.

SMILES	MC4R ag barr	MIN6 prolif	TLR9-MyD88 block	NOD2 RIPK2 PPI	TLR4 MyD88 comp	MC4R antagonist	cAMP nonselect	MC4R antag conf
COc1ccc(Cl)cc1NC(=S)Nc1ccccc1C	0	-5	-6	6	5	29*	-2	-2
O=C(Nc1cc(F)cc(F)c1)c1sc(Cl)nc1-c1ccccc1	6	0	3	18	-6	31*	3	9
COC(=O)c1c(NC(=O)CC2SCC(C(=O)OC)NC2=O)sc2c1CCCC2 (centres undefined)	1	0	1	4	1	29*	10	32*
Cc1ccc(S(=O)(=O)/N=C2/C=C(Sc3ncn[nH]3)C(=O)c3ccccc32)cc1	-1	.	4	-9	-6	48*	27*	35*
O=C1CNC(=O)/C1=C/c1ccc(Br)cc1	0	-4	-4	-2	.	32*	1	-6
COc1ccc(C(=O)N[C@H](C(=O)Nc2cccc(S(=O)(=O)N3CCOCC3)c2)C(C)C)cc1	3	.	8	-15	.	3	.	.
O=C(Cn1nc(-c2ccccc2)c2ccccc2c1=O)Nc1ccc(F)cc1	1	-2	-14	-3	.	-1	.	.
CCOc1ccc(N(CC)C(=O)c2cn(CC)c(=O)c3cc(OC)c(OC)cc23)cc1	0	-3	-5	-1	.	-5	.	.
Cc1[nH]c2ccccc2c1C(=O)NS(=O)(=O)Nc1ccc(Cl)cc1	-2	0	6	-4	-20	1	.	.
COc1cccc(CC(=O)Nc2nc(-c3cc(OC)ccc3OC)cs2)c1	5	-1	3	-6	-15	34*	1	1
NS(=O)(=O)c1ccc(CCNC(=O)C(=O)C2C(=O)Nc3ccccc32)cc1 (centres undefined)	-1	-4	0	0	.	3	.	.
CCN(CC)CCCNC(=O)CCC(=O)Nc1ccc2nc(N3CCC(C)CC3)cc(C)c2c1	0	-2	-9	-9	11	37*	4	0
Cc1ncn(-c2ccc(C(=O)Oc3ccccc3)cn2)n1	-1	-6	-2	8	5	29*	10	24
COc1cccc(NS(=O)(=O)c2ccc3[nH]cc(C(=O)NCCC(C)C)c(=O)c3c2)c1	1	-5	-2	-4	7	29*	2	-3
Cc1cc(C)c2c(=O)n(CC(=O)Nc3cccc(F)c3)sc2n1	1	-6	2	-2	.	-3	.	.
O=c1[nH]c(Sc2ccc([N+](=O)[O-])cc2[N+](=O)[O-])nc2ccccc12	-3	-3	8	16	.	6	.	.
COc1ccc(CN(C)C(=O)C2CSC3(C)CCC(=O)N23)c(OC)c1 (centres undefined)	-2	.	-1	6	.	-2	.	.
Cc1ccc(/C=C2/NC(=O)N(Cc3ccccc3)C2=O)s1	0	-3	17	7	-1	8	.	.
COc1ccc(-c2noc(CCC(=O)NCCc3cccc(C)c3)n2)cc1	0	2	-3	-1	7	29*	4	-7
CCOC(=O)c1c(C)[nH]sc1=S	-1	0	-3	-15	4	26	.	.
O=C(CN1C(=O)C2CC=CCC2C1=O)NCc1cccs1 (centres undefined)	-1	-1	7	6	-17	31*	-3	1
FC(F)Oc1ccccc1NC(=S)NCCc1ccccc1	0	-4	-7	-4	.	32*	-1	-6
CC(=O)Nc1cccc(NC(=O)C(C)N2c3cccc4cccc(c34)S2(=O)=O)c1 (centres undefined)	1	-3	8	13	.	9	.	.
O=C(Nc1ccc(Nc2ccccc2)cc1)c1ccc(Cl)cc1	4	-5	6	-2	.	7	.	.
CCNc1nc(NCC)n2c(SCC(=O)N(CC)C3CCCCC3)nnc2n1	5	0	5	-45	-7	-7	.	.
SMILES	MC4R ag barr	MIN6 prolif	TLR9-MyD88 block	NOD2 RIPK2 PPI	TLR4 MyD88 comp	MC4R antagonist	cAMP nonselect	MC4R antag conf
COCCn1c(SCC(=O)NC2CCCCC2C)nnc1-c1ccncc1 (centres undefined)	0	-2	3	-4	.	29*	0	-4
O=C1N(Cc2cccc(Cl)c2)C[C@@H]2C[C@@H](c3cccc4cccnc34)N3CCC[C@@]123	0	-4	-10	15	-8	34*	-1	0
CCCNC(=O)c1cc(C2CCCCN2C(=O)c2ccc(OC)cc2)on1 (centres undefined)	0	.	.	-11	.	12	.	.
Cc1cccc(NC(=O)NCC2CC2)c1	-1	.	-11	-1	.	30*	-4	-20
CCc1cc2ccc(C)cc2nc1SCC(=O)NC1CCCC1	1	11	-10	8	.	10	.	.
CCOC(=O)c1oc2ccc(S(=O)(=O)N3CCOCC3)cc2c1C	-1	-1	8	-13	-5	-1	.	.
CC(C)(C)c1ccc(C(=O)N2CCN(C(=O)c3cccs3)CC2)cc1	-2	-3	-14	8	.	-2	.	.
O=C(c1cnc(Cl)c(Cl)c1)N1CCN(S(=O)(=O)c2ccc3ccccc3c2)CC1	-4	-5	-1	-2	.	36*	17*	54*
O=C(NCC(c1cccs1)N1CCOCC1)c1ccc(Cl)c([N+](=O)[O-])c1 (centres undefined)	-3	-3	-1	-3	15	41*	16*	47*
CCC(C)(C)NC(=O)C1CC(=O)N(CCc2ccc(F)cc2)C1 (centres undefined)	1	0	5	1	.	-2	.	.
CCCSc1nc2ccsc2c(=O)n1CC	2	-3	6	3	-10	10	.	.
Cc1ccc(-c2cc(C(=O)NCc3ccco3)no2)cc1	1	-3	-4	2	-6	16	.	.
Cn1c(SCC(=O)Nc2cccc(F)c2)nnc1-c1cc2ccccc2o1	8	-3	-1	-1	0	31*	4	3
O=C(COC(=O)CNS(=O)(=O)c1cccc(Br)c1)Nc1ccccc1Sc1ccccc1	5	-5	-4	-8	-10	29*	6	18
S=c1nc[nH]c2c1[nH]c1ccccc12	-3	-1	-11	-4	-1	49*	4	17
